Activity calls are given as the source filed them.
Legend:
[1] = system: Candida parapsilosis; assay: Fungicidal activity against Candida parapsilosis MTCC 1744 after 24 hrs by serial dilution method; format: functional; conditions: Lodderomyces parapsilosis, MTCC 1744, 24 h
[2] = system: Nakaseomyces glabratus; assay: Antimicrobial activity against Candida glabrata MTCC 3019 assessed as growth inhibition after 24 hrs by agar well diffusion method; format: functional; conditions: MTCC 3019, 24 h
[3] = system: Pichia kudriavzevii; assay: Fungicidal activity against Candida krusei MTCC 3020 after 24 hrs by serial dilution method; format: functional; conditions: MTCC 3020, 24 h
[4] = system: Candida albicans; assay: Fungicidal activity against Candida albicans MTCC 183 after 24 hrs by serial dilution method; format: functional; conditions: MTCC 183, 24 h
[5] = system: Bacillus subtilis; assay: Antibiofilm activity against Bacillus subtilis MTCC 121 after 24 hrs by crystal violet staining based assay; format: functional, organism-based; conditions: MTCC 121, 24 h
Summary of the method: (§1)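 Biofilm inhibition tested for amine esters and esterquats. IC50 values (µg/mL) are the mean of three determinations, with ciprofloxacin as reference.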

[6] = system: Raoultella planticola; assay: Antimicrobial activity against Klebsiella planticola MTCC 530 assessed as growth inhibition after 24 hrs by agar well diffusion method; format: functional; conditions: MTCC 530, 24 h
[7] = system: Candida albicans; assay: Antimicrobial activity against Candida albicans MTCC 3958 assessed as growth inhibition after 24 hrs by agar well diffusion method; format: functional; conditions: MTCC 3958, 24 h
[8] = system: Candida albicans; assay: Antimicrobial activity against Candida albicans MTCC 1637 assessed as growth inhibition after 24 hrs by agar well diffusion method; format: functional; conditions: MTCC 1637, 24 h
[9] = system: Candida albicans; assay: Antimicrobial activity against Candida albicans MTCC 227 assessed as growth inhibition after 24 hrs by agar well diffusion method; format: functional; conditions: MTCC 227, 24 h
[10] = system: Candida albicans; assay: Antimicrobial activity against Candida albicans MTCC 183 assessed as growth inhibition after 24 hrs by agar well diffusion method; format: functional; conditions: MTCC 183, 24 h
[11] = system: Pichia sporocuriosa; assay: Antimicrobial activity against Issatchenkia hanoiensis MTCC 4755 assessed as growth inhibition after 24 hrs by agar well diffusion method; format: functional; conditions: MTCC 4755, 24 h
[12] = system: Candida albicans; assay: Fungicidal activity against Candida albicans MTCC 854 after 24 hrs by serial dilution method; format: functional; conditions: MTCC 854, 24 h
[13] = system: [Candida] aaseri; assay: Fungicidal activity against Candida aaseri MTCC 1962 after 24 hrs by serial dilution method; format: functional; conditions: Yamadazyma aaseri, MTCC 1962, 24 h
[14] = system: Candida parapsilosis; assay: Antimicrobial activity against Candida parapsilosis MTCC 1744 assessed as growth inhibition after 24 hrs by agar well diffusion method; format: functional; conditions: Lodderomyces parapsilosis, MTCC 1744, 24 h
[15] = system: Micrococcus luteus; assay: Antimicrobial activity against Micrococcus luteus MTCC 2470 assessed as growth inhibition after 24 hrs by agar well diffusion method; format: functional; conditions: MTCC 2470, 24 h
[16] = system: Raoultella planticola; assay: Bactericidal activity against Klebsiella planticola MTCC 530 after 24 hrs by serial dilution method; format: functional; conditions: MTCC 530, 24 h
[17] = system: Candida albicans; assay: Antimicrobial activity against Candida albicans MTCC 854 assessed as growth inhibition after 24 hrs by agar well diffusion method; format: functional; conditions: MTCC 854, 24 h
[18] = system: Bacillus subtilis; assay: Bactericidal activity against Bacillus subtilis MTCC 121 after 24 hrs by serial dilution method; format: functional; conditions: MTCC 121, 24 h
[19] = system: Staphylococcus aureus; assay: Bactericidal activity against Staphylococcus aureus MLS16 MTCC 2940 sessile forms assessed as increase in intracellular ROS accumulation in at 0.5 to 2 ug/mL after 24 hrs by DCFHDA staining based fluorometric assay; format: functional, organism-based
Summary of the method: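 Intracellular ROS measured in cells of mature biofilms using the general ROS fluorescent probe 2′,7′-dichlorofluorescein-diacetate (DCFH-DA), read as increase in fluorescence. Sessile cells and the supernatant were measured separately.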

[20] = system: Candida albicans; assay: Fungicidal activity against Candida albicans MTCC 3958 after 24 hrs by serial dilution method; format: functional; conditions: MTCC 3958, 24 h
[21] = system: Staphylococcus aureus; assay: Antibiofilm activity against Staphylococcus aureus MLS16 MTCC 2940 after 24 hrs by crystal violet staining based assay; format: functional, organism-based; conditions: MLS16 MTCC 2940, 24 h; summary of the method: as §1
[22] = system: Candida albicans; assay: Fungicidal activity against Candida albicans MTCC 7315 after 24 hrs by serial dilution method; format: functional; conditions: MTCC 7315, 24 h
[23] = system: Micrococcus luteus; assay: Bactericidal activity against Micrococcus luteus MTCC 2470 after 24 hrs by serial dilution method; format: functional; conditions: MTCC 2470, 24 h
[24] = system: Candida albicans; assay: Fungicidal activity against Candida albicans MTCC 3018 after 24 hrs by serial dilution method; format: functional; conditions: MTCC 3018, 24 h
[25] = system: Bacillus subtilis; assay: Antimicrobial activity against Bacillus subtilis MTCC 121 assessed as growth inhibition after 24 hrs by agar well diffusion method; format: functional; conditions: MTCC 121, 24 h
[26] = system: Candida albicans; assay: Antimicrobial activity against Candida albicans MTCC 3017 assessed as growth inhibition after 24 hrs by agar well diffusion method; format: functional; conditions: MTCC 3017, 24 h
[27] = system: Candida albicans; assay: Fungicidal activity against Candida albicans MTCC 4748 after 24 hrs by serial dilution method; format: functional; conditions: MTCC 4748, 24 h
[28] = system: Staphylococcus aureus; assay: Bactericidal activity against Staphylococcus aureus MTCC 96 after 24 hrs by serial dilution method; format: functional; conditions: MTCC 96, 24 h
[29] = system: Candida albicans; assay: Fungicidal activity against Candida albicans MTCC 1637 after 24 hrs by serial dilution method; format: functional; conditions: MTCC 1637, 24 h
[30] = system: Pseudomonas aeruginosa; assay: Antimicrobial activity against Pseudomonas aeruginosa MTCC 2453 assessed as growth inhibition after 24 hrs by agar well diffusion method; format: functional; conditions: MTCC 2453, 24 h
[31] = system: Staphylococcus aureus; assay: Antibiofilm activity against Staphylococcus aureus MTCC 96 after 24 hrs by crystal violet staining based assay; format: functional, organism-based; conditions: MTCC 96, 24 h; summary of the method: as §1
[32] = system: Escherichia coli; assay: Bactericidal activity against Escherichia coli MTCC 739 after 24 hrs by serial dilution method; format: functional; conditions: MTCC 739, 24 h
[33] = system: Pichia kudriavzevii; assay: Antimicrobial activity against Candida krusei MTCC 3020 assessed as growth inhibition after 24 hrs by agar well diffusion method; format: functional; conditions: MTCC 3020, 24 h
[34] = system: Staphylococcus aureus; assay: Antimicrobial activity against Staphylococcus aureus MLS16 MTCC 2940 assessed as growth inhibition after 24 hrs by agar well diffusion method; format: functional; conditions: MLS16 MTCC 2940, 24 h
[35] = system: Staphylococcus aureus; assay: Bactericidal activity against Staphylococcus aureus MLS16 MTCC 2940 after 24 hrs by serial dilution method; format: functional; conditions: MLS16 MTCC 2940, 24 h
[36] = system: Candida albicans; assay: Antimicrobial activity against Candida albicans MTCC 7315 assessed as growth inhibition after 24 hrs by agar well diffusion method; format: functional; conditions: MTCC 7315, 24 h
[37] = system: Staphylococcus aureus; assay: Antimicrobial activity against Staphylococcus aureus MTCC 96 assessed as growth inhibition after 24 hrs by agar well diffusion method; format: functional; conditions: MTCC 96, 24 h
[38] = system: [Candida] aaseri; assay: Antimicrobial activity against Candida aaseri MTCC 1962 assessed as growth inhibition after 24 hrs by agar well diffusion method; format: functional; conditions: Yamadazyma aaseri, MTCC 1962, 24 h
[39] = system: Micrococcus luteus; assay: Antibiofilm activity against Micrococcus luteus MTCC 2470 after 24 hrs by crystal violet staining based assay; format: functional, organism-based; conditions: MTCC 2470, 24 h; summary of the method: as §1
[40] = system: Candida albicans; assay: Fungicidal activity against Candida albicans MTCC 3017 after 24 hrs by serial dilution method; format: functional; conditions: MTCC 3017, 24 h
[41] = system: Nakaseomyces glabratus; assay: Fungicidal activity against Candida glabrata MTCC 3019 after 24 hrs by serial dilution method; format: functional; conditions: MTCC 3019, 24 h
[42] = system: Pichia sporocuriosa; assay: Fungicidal activity against Issatchenkia hanoiensis MTCC 4755 after 24 hrs by serial dilution method; format: functional; conditions: MTCC 4755, 24 h
[43] = system: Candida albicans; assay: Antimicrobial activity against Candida albicans MTCC 3018 assessed as growth inhibition after 24 hrs by agar well diffusion method; format: functional; conditions: MTCC 3018, 24 h
[44] = system: Candida albicans; assay: Fungicidal activity against Candida albicans MTCC 227 after 24 hrs by serial dilution method; format: functional; conditions: MTCC 227, 24 h
[45] = system: Candida albicans; assay: Antimicrobial activity against Candida albicans MTCC 4748 assessed as growth inhibition after 24 hrs by agar well diffusion method; format: functional; conditions: MTCC 4748, 24 h
[46] = system: Escherichia coli; assay: Antimicrobial activity against Escherichia coli MTCC 739 assessed as growth inhibition after 24 hrs by agar well diffusion method; format: functional; conditions: MTCC 739, 24 h

CCCCCC[N+](C)(CCCCCCCCCCC(=O)OC)CCCCCCCCCCC(=O)OC.[Cl-]
1.9 µg/mL: MIC [15] | IC50 [31]
1.5 µg/mL: IC50 [39]
> 125 µg/mL: MIC [6] | MBC [16] | MIC [30] | MBC [32] | MIC [46]
31.2 µg/mL: MFC [1] | MFC [4] | MIC [17] | MFC [22] | MFC [24] | MFC [29] | MIC [33] | MFC [41] | MFC [42] | MFC [44]
3.9 µg/mL: MBC [23] | MIC [34] | MBC [35] | MIC [37]
62.5 µg/mL: MFC [3] | MFC [12]
0.9 µg/mL: IC50 [21]
active: Activity [19]
4.1 µg/mL: IC50 [5]
15.6 µg/mL: MIC [2] | MIC [7] | MIC [8] | MIC [9] | MIC [10] | MIC [11] | MFC [13] | MIC [14] | MBC [18] | MFC [20] | MIC [36] | MFC [40] | MIC [43]
7.8 µg/mL: MIC [25] | MIC [26] | MFC [27] | MBC [28] | MIC [38] | MIC [45]

CCCCCC[N+](C)(C)CCCCCCCCCCC(=O)OC.[Cl-]
2.5 µg/mL: IC50 [31]
3.2 µg/mL: IC50 [21]
3.9 µg/mL: MIC [15] | MIC [37]
31.2 µg/mL: MFC [1] | MFC [3] | MFC [4] | MIC [7] | MIC [8] | MIC [9] | MFC [12] | MBC [16] | MFC [20] | MFC [24] | MIC [38] | MFC [40] | MFC [41] | MFC [42] | MIC [46]
15.6 µg/mL: MIC [2] | MIC [6] | MIC [10] | MIC [11] | MIC [14] | MIC [17] | MFC [22] | MIC [26] | MFC [27] | MIC [33] | MBC [35] | MIC [36] | MIC [43] | MIC [45]
2.1 µg/mL: IC50 [39]
7.8 µg/mL: MBC [18] | MBC [23] | MIC [25] | MBC [28] | MIC [34]
4.8 µg/mL: IC50 [5]
62.5 µg/mL: MFC [13] | MFC [29] | MBC [32] | MFC [44]
> 125 µg/mL: MIC [30]

From ChEMBL document CHEMBL3784971, “Synthesis, characterization, antimicrobial and biofilm inhibitory studies of new esterquats” (Bioorg Med Chem Lett, 2016)
